SMILES strings stand for the structures. The source made the active and inactive calls. The rule behind the calls is not given here.

Broadly, the IC50 is the point on the concentration scale where inhibition reaches its midpoint. By Inhibition is commonly meant the drop in the measured response relative to a control, in per cent. A higher Inhibition goes with strong suppression.

The first experiment relates to WISH. In words: In vitro inhibitory activity against the growth of WISH cell derived from human cervical carcinoma was determined; slight reduction in cell growth. The experiment is classed as functional, cell-based.
Take `O=C1CC(c2ccccc2)Oc2ccccc21` (stereo not drawn): the inhibition entry was “Weak activity”.

A further experiment concerns WISH. The experiment in a line: In vitro inhibitory activity against the growth of WISH cell derived from human cervical carcinoma was determined; slight effect. It counts as functional, cell-based.
As to `COc1cc(OC)c2c(=O)cc(-c3ccccc3)oc2c1`, the inhibition result is on record as “slight effect”.
The same measure, in the same setting: with `O=c1cc(-c2ccccc2)oc2c1ccc1ccccc12` the entry was “Weak activity”; with `O=C(O)/C=C/c1ccccc1`, “slight effect”.
Same read-out and setting: the result for `O=c1cc(-c2ccccc2)oc2cc(O)cc(O)c12` reads “Weak activity”.
Regarding `O=c1cc(-c2ccc(O)cc2)oc2cc(O)cc(O)c12`, the inhibition entry is “Weak activity”.
Same read-out and setting: with `O=c1c(O)c(-c2ccc(O)c(O)c2)oc2cc(O)cc(O)c12` the entry was “Weak activity”; with `O=c1cc(-c2ccccc2)oc2ccc3ccccc3c12`, “Weak activity”.

The subject of another experiment is WISH. In words: In vitro inhibitory activity against the growth of WISH cell derived from human cervical carcinoma was determined; Inactive. It counts as functional, cell-based.
For `O=c1cc(-c2ccccc2)oc2ccc([N+](=O)[O-])cc12`, the inhibition result was “inactive”.
In the case of `O=C(O)/C=C/c1ccc(O)c(O)c1`, the NA result was “inactive”.
Still for that read-out and setting: with `O=c1cc(-c2ccccc2)oc2ccccc12` the entry was “inactive”.

In the next experiment the test system is WISH. The experiment in a line: (§1) In vitro inhibitory activity against the growth of WISH cell derived from human cervical carcinoma was determined. The experiment is classed as functional, cell-based. Summed up:
(§2)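 WISH cells (HeLa-derived; grown in MEM with 10% FBS, 2 mM L-glutamine and antibiotics), 10,000 per well. Cells exposed 72 h at 37 °C to a concentration series of compound given in DMSO/ethanol (1:10), with controls solvent-matched. Total cell number read colorimetrically as hexosaminidase level. IC50, the molar concentration giving 50% growth inhibition, was taken from dose–response curves.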
As to `O=c1cc(-c2ccccc2[N+](=O)[O-])oc2ccccc12`, the IC50 was about 3000 nM.
The same measure, in the same setting: with `O=c1cc(-c2ccccc2[N+](=O)[O-])oc2ccc([N+](=O)[O-])cc12` the figure was about 3000 nM; with `CCCCOC(=O)/C=C/c1ccc(O)c(O)c1` [BUTYL CAFFEATE], about 3000 nM.

For the next experiment, the system named is WISH. The description is as §1. The experiment is classed as functional. Summed up: as §2
As to `O=c1cc(-c2ccccc2[N+](=O)[O-])oc2ccccc12`, the Inhibition is recorded as about 70%.
Same read-out and setting: the result for `O=c1cc(-c2ccccc2[N+](=O)[O-])oc2ccc([N+](=O)[O-])cc12` reads about 70%; that for `CCCCOC(=O)/C=C/c1ccc(O)c(O)c1` [BUTYL CAFFEATE], about 70%.
Still for that read-out and setting: with `CCOC(=O)/C=C/c1ccc(O)c(O)c1` [ETHYL CAFFEATE] the figure was 50%.

(Values after ChEMBL document CHEMBL1146683, “Antiproliferative activity of various flavonoids and related compounds: additive effect of interferon-alpha2b” (Bioorg Med Chem Lett, 2004).)
